From ChEMBL document CHEMBL3259548, “Design, synthesis and biological evaluation of novel isoniazid derivatives with potent antitubercular activity” (Eur J Med Chem, 2014)
Converted amounts (≈) assume the structure as drawn.

System: not listed separately
Test: Octanol-water partition co-efficient, log P of the compound by shake-flask method
Assay type: physicochemical
Conditions: not given

| Compound | logP |
| --- | --- |
| O=Cc1cccc(/C=N/NC(=O)c2ccncc2)c1 | 1.33 |
| O=C(NNC1CCC(c2ccccc2)CC1)c1ccncc1 (configuration not stated) | 2.83 |
| NNC(=O)c1ccncc1 [ISONIAZID] | -0.851 |
| O=Cc1ccc(/C=N/NC(=O)c2ccncc2)cc1 | 1.32 |
| NNC(=O)c1ccnc(NN)c1 | -0.541 |
| O=C(N/N=C/c1ccc(CO)cc1)c1ccncc1 | 0.731 |
| CCCCCCCCCC(=O)NNC(=O)c1ccncc1 | 3.46 |
| O=C(NN=C1CCCC1)c1ccncc1 | 0.22 |
| O=C(NN=C1CCC(c2ccccc2)CC1)c1ccncc1 (configuration not stated) | 1.97 |
| O=C(N/N=C/c1cccc(CO)c1)c1ccncc1 | 0.902 |
| COC(=O)c1ccc(/C=N/NC(=O)c2ccncc2)cc1 | 1.32 |
| O=C(N/N=C/c1ccc(Oc2ccccc2)cc1)c1ccncc1 | 3.7 |
| CCCCCC(C)C(=O)NNC(=O)c1ccncc1 (configuration not stated) | 2.09 |

System: Mycobacterium tuberculosis
Test: Antitubercular activity against Mycobacterium tuberculosis H37Rv ATCC 27294 by BACTEC 960 assay
Assay type: functional
Conditions: not given

| Compound | MIC [µM] |
| --- | --- |
| CC(C)CCOc1ccc(/C=N/NC(=O)c2ccncc2)cc1 | 0.161 (≈ 0.0501 µg/mL) |
| Cc1ccc(OC/C(N)=N/NC(=O)c2ccncc2)cc1 | 22 (≈ 6.25 µg/mL) |
| CC(O)(NNC(=O)c1ccncc1)C(=O)O (configuration not stated) | 0.266 (≈ 0.0599 µg/mL) |
| NNC(=O)c1ccnc(N)c1 | 14.5 (≈ 2.21 µg/mL) |
| CC(C)(C#N)NNC(=O)c1ccncc1 | 0.294 (≈ 0.06 µg/mL) |
| O=Cc1cccc(/C=N/NC(=O)c2ccncc2)c1 | 0.28 (≈ 0.0709 µg/mL) |
| CCCCCC/C=N/NC(=O)c1ccncc1 | 0.129 (≈ 0.0301 µg/mL) |
| O=C(NNS(=O)(=O)c1ccccc1)c1ccncc1 | 10.8 (≈ 3 µg/mL) |
| CCC(CC)NNC(=O)c1ccncc1 | 14.5 (≈ 3 µg/mL) |
| O=C(NNC(=O)C(O)C(O)C(O)CO)c1ccncc1 (configuration not stated) | 0.501 (≈ 0.143 µg/mL) |
| CCN(CC)c1ccc(/C=N/NC(=O)c2ccncc2)cc1 | 2.02 (≈ 0.6 µg/mL) |
| C/C(=N\NC(=O)c1ccncc1)c1cccc(CN2CCOCC2)c1O | 3.57 (≈ 1.27 µg/mL) |
| CCN(CC)c1cc(C(=O)NN)ccn1 | 717 (≈ 149 µg/mL) |
| CCC(CC)=NNC(=O)c1ccncc1 | 0.097 (≈ 0.0199 µg/mL) |
| O=C(NNC1CCC(c2ccccc2)CC1)c1ccncc1 (configuration not stated) | 0.44 (≈ 0.13 µg/mL) |
| O=C(N/N=C/C(O)C(O)C(O)CO)c1ccncc1 (configuration not stated) | 0.186 (≈ 0.0501 µg/mL) |
| O=C(NNC(=O)c1ccncc1)c1ccncc1 | 33 (≈ 8 µg/mL) |
| CC1CCC(=NNC(=O)c2ccncc2)CC1 (configuration not stated) | 0.303 (≈ 0.0701 µg/mL) |
| C/C=N/NC(=O)c1ccncc1 | 0.245 (≈ 0.04 µg/mL) |
| Cc1ccccc1OC/C(N)=N/NC(=O)c1ccncc1 | 44 (≈ 12.5 µg/mL) |
| CC(=O)C/C(C)=N/NC(=O)c1ccncc1 | 3.65 (≈ 0.8 µg/mL) |
| CCn1cc(C(=O)O)c(=O)c2cc(F)c(N3CCN(Cc4cccc(/C(C)=N/NC(=O)c5ccncc5)c4O)C(C)C3)c(F)c21 (configuration not stated) | 0.9 (≈ 0.557 µg/mL) |
| C/C(=N\NC(=O)c1ccncc1)c1cccc(CN2CCCCC2)c1O | 4.61 (≈ 1.62 µg/mL) |
| CCc1cc(C(=O)NN)ccn1 | 21.1 (≈ 3.49 µg/mL) |

| Compound | MIC [µM] |
| --- | --- |
| CCCCCCCCC(=O)NNC(=O)c1ccncc1 | 0.09 (≈ 0.025 µg/mL) |
| CCOc1cc(C(=O)NN)ccn1 | 450 (≈ 81.5 µg/mL) |
| NNC(=O)c1ccnc(-c2ccccc2)c1 | 50 (≈ 10.7 µg/mL) |
| CCCCCCCCCC/C=N/NC(=O)c1ccncc1 | 1.04 (≈ 0.3 µg/mL) |
| NNC(=O)c1ccncc1 [ISONIAZID] | 0.146 (≈ 0.02 µg/mL) |
| NNC(=O)c1ccnc(Cc2ccccc2)c1 | 38.5 (≈ 8.75 µg/mL) |
| C/C(=N\NC(=O)c1ccncc1)c1cccc(CN2CCCC2)c1O | 2.2 (≈ 0.745 µg/mL) |
| O=Cc1ccc(/C=N/NC(=O)c2ccncc2)cc1 | 0.24 (≈ 0.0608 µg/mL) |
| N/C(COc1cccc(Cl)c1)=N\NC(=O)c1ccncc1 | 10.2 (≈ 3.12 µg/mL) |
| NNC(=O)c1ccnc(NN)c1 | 0.42 (≈ 0.0702 µg/mL) |
| O=C(N/N=C/c1ccc(CO)cc1)c1ccncc1 | 0.27 (≈ 0.0689 µg/mL) |
| O=C(NN=C1CCCCC1)c1ccncc1 | 0.028 (≈ 0.00608 µg/mL) |
| CC1CCCC(NNC(=O)c2ccncc2)C1 (configuration not stated) | 17.1 (≈ 4 µg/mL) |
| CC(=O)Nc1cc(C(=O)NN)ccn1 | 2150 (≈ 418 µg/mL) |
| O=C(NNC1CCCCC1)c1ccncc1 | 22.8 (≈ 5 µg/mL) |
| CCCCCCCCCC(=O)NNC(=O)c1ccncc1 | 0.38 (≈ 0.111 µg/mL) |
| C/C(=N/NC(=O)c1ccncc1)c1cccc(CN2CCN(Cc3ccc(F)cn3)CC2)c1O | 2.04 (≈ 0.944 µg/mL) |
| C/C(=N/NC(=O)c1ccncc1)c1cccc(CN2CCN(Cc3ccccn3)CC2)c1O | 0.87 (≈ 0.387 µg/mL) |
| C/C=C/CCCCCCC/C=N/NC(=O)c1ccncc1 | 0.522 (≈ 0.15 µg/mL) |
| NNC(=O)c1ccnc(Cl)c1 | 392 (≈ 67.3 µg/mL) |
| O=CNNC(=O)c1ccncc1 | 18.2 (≈ 3 µg/mL) |
| Cc1ccc(C)n1NC(=O)c1ccncc1 | 46.5 (≈ 10 µg/mL) |
| C/C(=N\NC(=O)c1ccncc1)c1cccc(CN(C)C)c1O | 2.29 (≈ 0.715 µg/mL) |
| O=C(NN=C1CCCC1)c1ccncc1 | 0.2 (≈ 0.0406 µg/mL) |

| Compound | MIC [µM] |
| --- | --- |
| CNC1C(OC2C(OC3C(O)C(O)C(NC(=N)N)C(O)C3NC(=N)N)OC(C)C2(O)/C=N\NC(=O)c2ccncc2)OC(CO)C(O)C1O (configuration not stated) | 0.214 (≈ 0.15 µg/mL) |
| Cc1cc(C(=O)NN)ccn1 | 5.2 (≈ 0.786 µg/mL) |
| N/C(COc1ccc(Cl)cc1)=N\NC(=O)c1ccncc1 | 10.2 (≈ 3.12 µg/mL) |
| CCCCN(CCCC)Cc1cccc(/C(C)=N/NC(=O)c2ccncc2)c1O | 4.43 (≈ 1.76 µg/mL) |
| O=C(NNCc1ccco1)c1ccncc1 | 69.1 (≈ 15 µg/mL) |
| NNC(=O)c1ccncc1N | 9.86 (≈ 1.5 µg/mL) |
| O=C(NNC(=O)C(O)C(OC1OC(CO)C(O)C(O)C1O)C(O)CO)c1ccncc1 (configuration not stated) | 0.346 (≈ 0.155 µg/mL) |
| CC(C)/C=N\NC(=O)c1ccncc1 | 0.523 (≈ 0.1 µg/mL) |
| CCN(CC)CN(C)c1ccc(/C=N/NC(=O)c2ccncc2)cc1 | 0.236 (≈ 0.0801 µg/mL) |
| NNC(=O)c1ccnc([N+](=O)[O-])c1 | 371 (≈ 67.6 µg/mL) |
| C/C(=N\NC(=O)c1ccncc1)c1cccc(CN2CCN(C)CC2)c1O | 3.36 (≈ 1.23 µg/mL) |
| Cc1cccc(OC/C(N)=N/NC(=O)c2ccncc2)c1 | 11 (≈ 3.12 µg/mL) |
| Cc1cnccc1C(=O)NN | 1320 (≈ 200 µg/mL) |
| C/C(=N\NC(=O)c1ccncc1)c1cccc(CN2CCN(c3cc4c(cc3F)c(=O)c(C(=O)O)cn4C3CC3)CC2)c1O | 1.26 (≈ 0.754 µg/mL) |
| CC(C)NNC(=O)c1ccncc1 [IPRONIAZID] | 2.23 (≈ 0.4 µg/mL) |
| C/C(=N\NC(=O)c1ccncc1)c1cccc(CN(c2ccccc2)c2ccccc2)c1O | 0.56 (≈ 0.244 µg/mL) |
| CCC(C)NNC(=O)c1ccncc1 (configuration not stated) | 2.07 (≈ 0.4 µg/mL) |
| NNC(=O)c1ccnc(F)c1 | 2.58 (≈ 0.4 µg/mL) |
| C=Cc1cc(C(=O)NN)ccn1 | 35 (≈ 5.71 µg/mL) |
| Nc1ccc(S(=O)(=O)NNC(=O)c2ccncc2)cc1 | 2050 (≈ 600 µg/mL) |
| CC(C)=NNC(=O)c1ccncc1 | 0.113 (≈ 0.02 µg/mL) |
| CC(=O)NNC(=O)c1ccncc1 | 44.6 (≈ 8 µg/mL) |
| N/C(COc1ccc([N+](=O)[O-])cc1)=N/NC(=O)c1ccncc1 | 19.8 (≈ 6.25 µg/mL) |
| CCCc1cc(C(=O)NN)ccn1 | 55.2 (≈ 9.89 µg/mL) |

| Compound | MIC [µM] |
| --- | --- |
| CC(C)COc1ccc(/C=N/NC(=O)c2ccncc2)cc1 | 0.673 (≈ 0.2 µg/mL) |
| CCCCCCCCCCCCNNC(=O)c1ccncc1 | 0.164 (≈ 0.0501 µg/mL) |
| O=C(NN=C1CCC(c2ccccc2)CC1)c1ccncc1 (configuration not stated) | 0.27 (≈ 0.0792 µg/mL) |
| CC(C)CNNC(=O)c1ccncc1 | 0.517 (≈ 0.0999 µg/mL) |
| O=C(N/N=C(\CO)C(O)C(O)C(O)CO)c1ccncc1 (configuration not stated) | 0.2 (≈ 0.0599 µg/mL) |
| C/C(=N\NC(=O)c1ccncc1)c1cccc(CN2CCN(c3ccccn3)CC2)c1O | 0.88 (≈ 0.379 µg/mL) |
| CCN(CC)Cc1cccc(/C(C)=N\NC(=O)c2ccncc2)c1O | 3.93 (≈ 1.34 µg/mL) |
| O=C(N/N=C/c1cccc(CO)c1)c1ccncc1 | 0.47 (≈ 0.12 µg/mL) |
| NNC(=O)c1ccnc(Br)c1 | 69.4 (≈ 15 µg/mL) |
| NNC(=O)c1ccnc(I)c1 | 254 (≈ 66.8 µg/mL) |
| COC(=O)c1ccc(/C=N/NC(=O)c2ccncc2)cc1 | 1.06 (≈ 0.3 µg/mL) |
| O=C(N/N=C/c1ccc(Oc2ccccc2)cc1)c1ccncc1 | 0.95 (≈ 0.301 µg/mL) |
| CC(=O)NCc1cc(C(=O)NN)ccn1 | 243 (≈ 50.6 µg/mL) |
| C/C(=N/NC(=O)c1ccncc1)c1cccc(CN2CCNCC2)c1O | 8.61 (≈ 3.04 µg/mL) |
| CCCCCC(C)C(=O)NNC(=O)c1ccncc1 (configuration not stated) | 3.04 (≈ 0.801 µg/mL) |
| O=C(NNS(=O)(=O)c1ccc([N+](=O)[O-])cc1)c1ccncc1 | 186 (≈ 60 µg/mL) |
| C/C(=N\NC(=O)c1ccncc1)c1cccc(CN(Cc2ccccc2)Cc2ccccc2)c1O | 1.3 (≈ 0.604 µg/mL) |
| O=C(NNC(O)C(Cl)(Cl)Cl)c1ccncc1 (configuration not stated) | 0.141 (≈ 0.0401 µg/mL) |
| CC(=O)Nc1ccc(/C=N\NC(=O)c2ccncc2)cc1 | 0.283 (≈ 0.0799 µg/mL) |
| CCCCC/C(C)=N/NC(=O)c1ccncc1 | 0.129 (≈ 0.0301 µg/mL) |
| CC1CCC(NNC(=O)c2ccncc2)CC1 (configuration not stated) | 21.4 (≈ 5 µg/mL) |
| COc1cc(C(=O)NN)ccn1 | 153 (≈ 25.6 µg/mL) |

System: not listed separately
Test: Selectivity index, ratio of IC50 for african green monkey Vero cells to MIC for Mycobacterium tuberculosis H37Rv ATCC 27294
Assay type: toxicity, cell-based
Conditions: read-out: Selectivity Index
In short: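 Vero cells were seeded at ~4×10^5 cells/mL and grown 48 h at 37 °C in 5% CO2. […] MTT 0.5 mg/mL was added for 2 h and formazan dissolved in DMSO, with absorbance read at 570 nm to give IC50. SI = IC50 / H37Rv MIC (IC99).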

| Compound | selectivity ratio |
| --- | --- |
| O=Cc1cccc(/C=N/NC(=O)c2ccncc2)c1 | > 724 |
| O=C(NNC1CCC(c2ccccc2)CC1)c1ccncc1 (configuration not stated) | > 454 |
| NNC(=O)c1ccncc1 [ISONIAZID] | > 686 |
| O=Cc1ccc(/C=N/NC(=O)c2ccncc2)cc1 | > 844 |
| NNC(=O)c1ccnc(NN)c1 | > 478 |
| O=C(N/N=C/c1ccc(CO)cc1)c1ccncc1 | > 729 |
| CCCCCCCCCC(=O)NNC(=O)c1ccncc1 | > 530 |
| O=C(NN=C1CCCC1)c1ccncc1 | > 965 |
| O=C(NN=C1CCC(c2ccccc2)CC1)c1ccncc1 (configuration not stated) | > 733 |
| O=C(N/N=C/c1cccc(CO)c1)c1ccncc1 | > 425 |

System: Vero
Test: Cytotoxicity against african green monkey Vero cells after 48 hrs by MTT assay
Assay type: cell-based
Conditions: Chlorocebus sabaeus

| Compound | IC50 [µM] |
| --- | --- |
| O=Cc1cccc(/C=N/NC(=O)c2ccncc2)c1 | > 200 |
| O=C(NNC1CCC(c2ccccc2)CC1)c1ccncc1 (configuration not stated) | > 200 |
| NNC(=O)c1ccncc1 [ISONIAZID] | > 200 |
| O=Cc1ccc(/C=N/NC(=O)c2ccncc2)cc1 | > 200 |
| NNC(=O)c1ccnc(NN)c1 | > 200 |
| O=C(N/N=C/c1ccc(CO)cc1)c1ccncc1 | > 200 |
| CCCCCCCCCC(=O)NNC(=O)c1ccncc1 | > 75 |
| O=C(NN=C1CCCC1)c1ccncc1 | > 190 |
| O=C(NN=C1CCC(c2ccccc2)CC1)c1ccncc1 (configuration not stated) | > 200 |
| O=C(N/N=C/c1cccc(CO)c1)c1ccncc1 | > 200 |
